The record followed here is ChEMBL document CHEMBL3425458, “Design, synthesis and antitumor activity of triterpenoid pyrazine derivatives from 23-hydroxybetulinic acid” (Eur J Med Chem, 2015).

In one data set the test system is H22. Briefly: In vivo antitumor activity […] cells xenografted in mouse assessed as tumor growth inhibitory ratio at 30 mg/kg, ip administered after 7 days of tumor transplantation measured at 25th day after tumor inoculation. It counts as functional. The conditions noted are these: 168 h, route intraperitoneal. The procedure, abridged: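 Mice bearing H22 liver cancer, 10 per group. Test article at 30 mg/kg ip. Vehicle 0.5 mL/mouse iv. Cyclophosphamide 30 mg/kg iv as positive control. Tumor weight recorded to give tumor inhibitory ratio.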

Data set [1] concerns Mus musculus. The data set can be described thus: Toxicity against mouse xenografted […] cells assessed as body weight at 30 mg/kg, ip administered after 7 days of tumor transplantation (reference value: 18.1 to 18.6 gms). Further details: dose 30 mg/kg, route intraperitoneal. The conditions noted are these: in vivo, 168 h. It counts as organism-based. In short, it runs like this:
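H22 liver cancer-bearing mice, 10 per group at start and end. Test article given ip at 30 mg/kg, with a vehicle group (0.5 mL/mouse, iv). Body weight was recorded at start and at end, alongside tumor weight.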
On the technique in general: A xenograft is tissue or cells of one species grown in another, often human tumour cells in immunodeficient mice.

Data set [2] has as its system B16. The data set can be described thus: In vivo antitumor activity against mouse B16 cells xenografted in mouse assessed as tumor growth inhibitory ratio at 30 mg/kg, ip administered after 7 days of tumor transplantation measured at 25th day after tumor inoculation. The conditions noted are these: 168 h, route intraperitoneal. Format: functional.
Data set [3] has as its system Mus musculus. Briefly: Toxicity against mouse xenografted with mouse B16 cells assessed as body weight at 30 mg/kg, ip administered after 7 days of tumor transplantation (reference value: 18.2 to 18.3 gms). It counts as organism-based. Further details: dose 30 mg/kg, route intraperitoneal. The conditions noted are these: in vivo, 168 h.
The nature of data set [4]: Antiproliferative activity against human SF763 cells assessed as growth inhibition after 72 hrs by MTT assay. Format: functional, cell-based. The conditions noted are these: SF763, 72 h. The procedure, abridged: (§1)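 Values are mean ± S.D. from three different experiments, each performed in triplicate.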
A general note: Tetrazolium dyes change colour on reduction, which living cells bring about.

Data set [5] concerns B16. Briefly: Antiproliferative activity against mouse B16 cells assessed as growth inhibition after 72 hrs by MTT assay. Format: functional, cell-based. The following applies: B16, 72 h. In short, it runs like this: (§2)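 IC50 is the concentration inhibiting 50% cell growth. Values are mean ± S.D. from three different experiments, each performed in triplicate.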
The next data set has as its system HeLa. The data set can be described thus: Antiproliferative activity against human HeLa cells assessed as growth inhibition after 72 hrs by MTT assay. It counts as functional, cell-based. In short, it runs like this: as §2
Data set [6] can be described thus: Antiproliferative activity against human HL60 cells assessed as growth inhibition after 72 hrs by MTT assay. Format: functional, cell-based. The following applies: HL-60, 72 h. In short, it runs like this:
as §1

Data set [7] in a line: Antiproliferative activity against human Bel7402 cells assessed as growth inhibition after 72 hrs by MTT assay. Format: functional, cell-based. The following applies: Bel-7402, 72 h. The procedure, abridged:
as §2

The term inhibition in vivo denotes the change of the read-out against control, counted positive when it falls. For `C=C(C)[C@@H]1CC[C@]2(C(=O)O)CC[C@]3(C)[C@H](CC[C@@H]4[C@@]5(C)CC[C@H](O)[C@@](C)(CO)[C@@H]5CC[C@]43C)[C@@H]12`, the inhibition in vivo at 30 mg/kg in the data set with H22 turned out to be 27.8%; in the data set on B16 [2], 32.4%. For the same molecule, the Activity turned out to be 26.1 g in the data set with Mus musculus [1] and 26.7 g in the data set on Mus musculus [3].
Broadly, the IC50 is the concentration that gives 50% inhibition. In the case of `C=C(C)[C@@H]1CC[C@]2(C(=O)OCc3ccccc3)CC[C@]3(C)[C@H](CC[C@@H]4[C@@]5(C)Cc6nccnc6[C@@](C)(CO)[C@@H]5CC[C@]43C)[C@@H]12`, the IC50 in data set [4] is 9.54 µM; in the data set with B16 [5], 8.56 µM; in the data set on HeLa, 12.8 µM; in data set [6] it was 18.9 µM; in data set [7], 10.1 µM.
On to `C=C(C)[C@@H]1CC[C@]2(C(=O)O)CC[C@]3(C)[C@H](CC[C@@H]4[C@@]5(C)Cc6nccnc6[C@@](C)(COC(C)=O)[C@@H]5CC[C@]43C)[C@@H]12`, for which the 50% inhibitory concentration (IC50) in [4] stood at 11.1 µM; in the data set with B16 [5], 9.9 µM; with HeLa it was 14.6 µM; in data set [6], 20.4 µM; in data set [7], 16.8 µM.
On to `C=C(C)[C@@H]1CC[C@]2(C(=O)O)CC[C@]3(C)[C@H](CC[C@@H]4[C@@]5(C)Cc6nccnc6[C@@](C)(CO)[C@@H]5CC[C@]43C)[C@@H]12`, for which the IC50 worked out at 15.4 µM in data set [4]; 14.9 µM with B16 [5]; 19.6 µM in the data set on HeLa; 24.1 µM in data set [6]; 19.1 µM in data set [7].
Take `C=C(C)[C@@H]1CC[C@]2(C(=O)OCC)CC[C@]3(C)[C@H](CC[C@@H]4[C@@]5(C)Cc6nccnc6[C@@](C)(CO)[C@@H]5CC[C@]43C)[C@@H]12`: the IC50 was found to be 10 µM in [4]; 9.97 µM in the data set on B16 [5]; 15.1 µM with HeLa; 22.5 µM in data set [6]; 14.8 µM in [7].
For `C=C(C)[C@@H]1CC[C@]2(C(=O)OCCO)CC[C@]3(C)[C@H](CC[C@@H]4[C@@]5(C)Cc6nccnc6[C@@](C)(CO)[C@@H]5CC[C@]43C)[C@@H]12` the same measures were 13.5 µM, 13.1 µM, 20.7 µM, 23.6 µM and 17.4 µM.
`C=CCOC(=O)[C@]12CC[C@@H](C(=C)C)[C@@H]1[C@H]1CC[C@@H]3[C@@]4(C)Cc5nccnc5[C@@](C)(CO)[C@@H]4CC[C@@]3(C)[C@]1(C)CC2`: the IC50 turned out to be 8.62 µM in data set [4]; 8.98 µM in the data set with B16 [5]; 11 µM with HeLa; 19.1 µM in [6]; 11.9 µM in data set [7].
Regarding `C=C(C)[C@@H]1CC[C@]2(C(=O)OCC(=O)OCC)CC[C@]3(C)[C@H](CC[C@@H]4[C@@]5(C)Cc6nccnc6[C@@](C)(CO)[C@@H]5CC[C@]43C)[C@@H]12`, the IC50 in data set [4] came to 13.1 µM; in the data set with B16 [5] it was 11.3 µM; in the data set with HeLa, 17 µM; in data set [6] it was 23.6 µM; in data set [7] it was 17 µM.
As for `C=C(C)[C@@H]1CC[C@]2(C(=O)OCc3ccc(-c4ccccc4C#N)cc3)CC[C@]3(C)[C@H](CC[C@@H]4[C@@]5(C)Cc6nccnc6[C@@](C)(CO)[C@@H]5CC[C@]43C)[C@@H]12`, the IC50 came out at 5.63 µM in [4]; 7.15 µM in the data set with B16 [5]; 9.32 µM in the data set with HeLa; 11.7 µM in data set [6]; 9.37 µM in [7].
Consider `C=C(C)[C@@H]1CC[C@]2(C(=O)O[C@@H]3O[C@H](CO)[C@@H](O)[C@H](O)[C@H]3O)CC[C@]3(C)[C@H](CC[C@@H]4[C@@]5(C)Cc6nccnc6[C@@](C)(CO)[C@@H]5CC[C@]43C)[C@@H]12`, for which the concentration for half-maximal inhibition (IC50) in data set [4] is 11 µM; in the data set on B16 [5], 12.8 µM; with HeLa, 15.9 µM; in data set [6], 21.1 µM; in data set [7], 17.7 µM.
As for `C=C(C)[C@@H]1CC[C@]2(C(=O)OCC(=O)O)CC[C@]3(C)[C@H](CC[C@@H]4[C@@]5(C)Cc6nccnc6[C@@](C)(CO)[C@@H]5CC[C@]43C)[C@@H]12`, the half-maximal inhibitory concentration (IC50) in [4] was found to be 8.86 µM; in the data set on B16 [5] it was 9.41 µM; with HeLa, 10.1 µM; in data set [6], 19.5 µM; in data set [7] it was 13.1 µM.
Regarding `C=C(C)[C@@H]1CC[C@]2(C(=O)NCC(=O)OC)CC[C@]3(C)[C@H](CC[C@@H]4[C@@]5(C)Cc6nccnc6[C@@](C)(COC(C)=O)[C@@H]5CC[C@]43C)[C@@H]12`, the IC50 in [4] was determined as 9.26 µM; with B16 [5], 8.08 µM; in the data set with HeLa, 10.9 µM; in data set [6], 14.7 µM; in data set [7], 11.1 µM.
For the molecule `C=C(C)[C@@H]1CC[C@]2(C(=O)OCCO)CC[C@]3(C)[C@H](CC[C@@H]4[C@@]5(C)Cc6nccnc6[C@@](C)(COC(C)=O)[C@@H]5CC[C@]43C)[C@@H]12`, the IC50 turned out to be 13 µM in [4]; 12.1 µM in the data set on B16 [5]; 17.5 µM in the data set on HeLa; 22.2 µM in [6]; 15.7 µM in data set [7].
Consider `C=C(C)[C@@H]1CC[C@]2(C(=O)Oc3ccc(C#N)cc3)CC[C@]3(C)[C@H](CC[C@@H]4[C@@]5(C)Cc6nccnc6[C@@](C)(COC(C)=O)[C@@H]5CC[C@]43C)[C@@H]12`, for which the IC50 in data set [4] is 5.77 µM; with B16 [5], 6.02 µM; in the data set on HeLa it was 7.91 µM; in data set [6], 10.2 µM; in data set [7], 8.09 µM.
With `O=P1(N(CCCl)CCCl)NCCCO1` (centres undefined) [CYCLOPHOSPHAMIDE ANHYDROUS], the inhibition in vivo at 30 mg/kg with H22 worked out at 53.7%. In the data set on Mus musculus [1], the Activity is reported as 25.7 g.
With `COc1cccc2c1C(=O)c1c(O)c3c(c(O)c1C2=O)C[C@@](O)(C(=O)CO)C[C@@H]3O[C@H]1C[C@H](N)[C@H](O)[C@H](C)O1` [DOXORUBICIN], the IC50 in data set [7] is 0.22 µM.
On to `O=c1[nH]cc(F)c(=O)[nH]1` [FLUOROURACIL], for which the inhibition in vivo at 30 mg/kg in the data set on B16 [2] amounted to 70.3%. In the data set with Mus musculus [3], the Activity is given as 26.2 g.
